Results gathered from unrelated publications.
Lines come from different studies, so protocols differ.
Target: Myotonin-protein kinase (DMPK, Homo sapiens, UniProt Q09013)
One construct used (Q09013 1-629): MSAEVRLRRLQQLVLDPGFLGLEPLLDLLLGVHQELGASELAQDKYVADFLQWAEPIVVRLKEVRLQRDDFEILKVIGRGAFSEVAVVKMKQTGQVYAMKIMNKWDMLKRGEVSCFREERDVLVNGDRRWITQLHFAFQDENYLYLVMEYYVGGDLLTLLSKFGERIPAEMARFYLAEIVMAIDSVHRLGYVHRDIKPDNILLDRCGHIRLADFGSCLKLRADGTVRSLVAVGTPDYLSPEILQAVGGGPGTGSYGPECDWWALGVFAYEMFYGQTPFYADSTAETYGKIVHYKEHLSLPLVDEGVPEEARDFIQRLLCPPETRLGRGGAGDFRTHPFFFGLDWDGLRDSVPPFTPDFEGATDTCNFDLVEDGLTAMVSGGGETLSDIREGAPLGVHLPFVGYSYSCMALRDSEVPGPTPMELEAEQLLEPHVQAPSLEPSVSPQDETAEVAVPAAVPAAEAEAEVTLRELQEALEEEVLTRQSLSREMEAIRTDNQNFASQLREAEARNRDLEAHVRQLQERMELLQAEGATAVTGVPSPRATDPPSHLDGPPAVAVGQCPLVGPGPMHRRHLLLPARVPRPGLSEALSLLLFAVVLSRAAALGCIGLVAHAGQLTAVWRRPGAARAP

CCCCC(=O)Nc1ccc(-c2ccc3ncn(CCC)c(=O)c3c2)cn1  remaining binding (binding, competition with immobilised ligand; 0.5 µM): 83%
C=CC(=O)N1CCC[C@@H](n2nc(-c3ccc(Oc4ccccc4)cc3)c3c(N)ncnc32)C1  inhibition (enzyme activity, inhibitor; 1 µM): 1%
CC(C)S(=O)(=O)c1ccc2nccc(Nc3ccc4sc(C5CCCC5)nc4c3)c2c1  activity vs control (enzyme activity, inhibitor; 1 µM): 80%
Cc1ccc(NC(=O)c2ccnc(C(F)(F)F)c2)cc1-c1cc(OCCO)nc(N2CCOCC2)c1  remaining binding (binding, competition with immobilised ligand; 1 µM): 100%
C1=C/COCc2cc(ccc2OCCN2CCCC2)Nc2nccc(n2)-c2cccc(c2)COC/1  remaining binding (binding; 0.1 µM): 100%
COc1ccc2[nH]c3c4[nH]c5ccc(OC)cc5c4c4c(c3c2c1)C(=O)NC4=O  remaining binding (binding, competition with immobilised ligand; 1 µM): 56%
C=CC(=O)N1CCC([C@@H]2CCNc3c(C(N)=O)c(-c4ccc(Oc5ccccc5)cc4)nn32)CC1  inhibition (enzyme activity, inhibitor; 1 µM): 10%
COc1ccc2oc(-c3ccc4nc(N)oc4c3)c/c(=N\c3ccccc3NC(=O)CCN)c2c1  remaining binding (binding; 1 µM): 102%
